Published values collected from several papers.
Protocols differ between the studies behind these lines.
Cell line: A549
Observed: cell growth or viability

SMILES | assay | conditions | IC50
OC1CCN(c2ccc(/C=N/NC(=S)Nc3cccc(Cl)c3Cl)cc2)CC1 | MTT | 24 h | 0.58 µM
O=C(N[C@@H](CSCc1ccc([N+](=O)[O-])cc1)C(=O)NO)c1ccccc1 | MTT | 48 h | 48.2 µM
Fc1ccccc1Nc1nc(-c2ccncc2)nc2c1CNCC2 | MTT | – | > 100 µM
O=C(O)c1ccc(NCc2cc(Br)ccc2O)cc1 | resazurin | 72 h | > 100 µM
COc1cc(C=NNC(=O)c2cc(-c3ccccc3)n(-c3ccc(S(N)(=O)=O)cc3)n2)cc(OC)c1OC | fluorescence | 48 h | 18.8 µM
CC#CCn1cnc2ccc(-c3ccc(NC(=O)CCCC)nc3)cc2c1=O | CCK-8 | 72 h | > 10 µM
C/C(=N\C(=O)/N=C(\C)c1c(O)c2ccccc2oc1=O)c1c(O)c2ccccc2oc1=O | MTT | 48 h | 19.7 µM
O=C1/C(=C/c2ccc3ccccc3c2O)NC(=S)N1c1ccccc1 | MTT | – | 5.2 µg/mL
CCCCn1cnc2ccc(-c3ccc(NC(=O)Nc4ccc(CC)cc4)nc3)cc2c1=O | CCK-8 | 72 h | > 10 µM
CC1CCC(C(C)C)C(OC2=C(Cl)C(=O)c3ccccc3C2=O)C1 (centres unmarked) | MTT | 24 h | > 50 µg/mL
COc1cc([C@@H]2c3cc4c(cc3[C@@H](O[C@@H]3O[C@@H]5CO[C@@H](C)O[C@H]5[C@H](O)[C@H]3O)[C@H]3COC(=O)[C@H]23)OCO4)cc(OC)c1O | MTT | 48 h | 14.3 µM
Cc1ccc(CNC(=S)N/N=C/c2ccc(N3CCC(O)CC3)cc2)cc1 | MTT | 24 h | 3.28 µM
CCCCCC(=O)Nc1ccc(-c2ccc3ncn(CCC)c(=O)c3c2)cn1 | CCK-8 | 72 h | 0.17 µM
CCCC(=O)Nc1nc2cc(-c3ccc4ncn(Cc5ccccc5)c(=O)c4c3)ccc2s1 | MTT | 72 h | 7.87 µM
CC(C)Cc1ccc([C@H](C)C(=O)O)cc1 | SRB | 72 h | 349 µM
C(=N\Nc1cc(N/N=C/c2cccc3cccnc23)nc(-c2ccccc2)n1)/c1cccc2cccnc12 | MTT | 48 h | 12.6 µM
O=C(Nc1ccc(-c2ccc3ncn(Cc4ccccc4)c(=O)c3c2)cn1)C1CCCC1 | CCK-8 | 72 h | > 10 µM
Cc1c2c(nn1C)CSCc1cc(n(C)n1)CSc1cc(c3ccccc3c1)OCCCc1c(C(=O)O)n(C)c3c-2c(Cl)ccc13 | CCK-8 | – | 50 µM
O=c1c2cc(Cl)cc(Cl)c2nc(NNc2cccc(Cl)c2)n1-c1ccccc1 | MTT | 48 h | > 200 µM
Cc1cc(NS(=O)(=O)c2ccc(NC(=O)/C(C#N)=C/c3ccc(N4CCCC4)cc3)cc2)no1 | MTT | 48 h | 180 µM
CN1CCC(NC2CCc3[nH]c4c(C(N)=O)ccc(-c5ccccc5Cl)c4c3C2)CC1 (centres unmarked) | – | 96 h | 0.0301 µM
O=C(C=Cc1ccc(OCCCOc2ccc(C=CC(=O)c3cccs3)cc2)cc1)c1cccs1 | MTT | 48 h | 92.4 µM

SMILES | assay | conditions | IC50
O=C(NCc1ccccc1)Nc1nc2cc(-c3ccc4ncn(Cc5ccccc5)c(=O)c4c3)ccc2s1 | MTT | 72 h | 3.13 µM
O=C(O)c1ccc(NCc2ccccc2)cc1 | resazurin | 72 h | > 100 µM
CC(C)[C@@H]1NC(=O)[C@@H](CCCNC(=N)N)NC(=O)[C@H]([C@@H](C)O)NC(=O)[C@@H](CCCN)NC(=O)[C@H](Cc2ccccc2)NC(=O)[C@@H](Cc2ccccc2)NC1=O | ATP luminescence | 72 h | > 100 µM
O=C(NO)Nc1nc2ccc(Br)cc2c(=O)n1-c1ccccc1 | MTT | 48 h | 28 µM
COC(=O)c1cc(C(C)=NNc2nc(-c3ccc4c(c3)OCCCO4)cs2)ccc1O | MTT | 96 h | 180 µM
O=C(Nc1ccc(F)cc1)Nc1nc2cc(-c3ccc4ncn(CC(=O)N5CCOCC5)c(=O)c4c3)ccc2s1 | MTT | 72 h | > 20 µM
CC(=NNC(=O)c1cc(-c2ccccc2)n(-c2ccc(S(N)(=O)=O)cc2)n1)c1ccc(C)cc1 | fluorescence | 48 h | 11.1 µM
O=C(O)c1ccc(NCc2ccc(Cl)cc2)cc1 | resazurin | 72 h | > 100 µM
COc1cccc(NC(=O)Nc2nc3cc(-c4ccc5ncn(CC(=O)N6CCOCC6)c(=O)c5c4)ccc3s2)c1 | MTT | 72 h | > 20 µM
O=C(NO)Nc1nc2c(Cl)cc(Cl)cc2c(=O)n1-c1ccccc1 | MTT | 48 h | 45.1 µM
COc1ccc(NC(=O)Nc2nc3cc(-c4ccc5ncn(CCN6CCOCC6)c(=O)c5c4)ccc3s2)cc1 | MTT | 72 h | 1.4 µM
C/C(=N\C1CCCCC1/N=C(\C)c1c(O)c2ccccc2oc1=O)c1c(O)c2ccccc2oc1=O (centres unmarked) | MTT | 48 h | 6.56 µM
O=C(O)c1ccc(NCc2cccc(C(F)(F)F)c2)cc1 | resazurin | 72 h | > 100 µM
O=C(Nc1ccc(-c2ccc3ncn(Cc4ccccc4)c(=O)c3c2)cn1)c1ccco1 | CCK-8 | 72 h | > 10 µM
CCCCn1cnc2ccc(-c3ccc4sc(NC(=O)Nc5ccc(F)cc5)nc4c3)cc2c1=O | MTT | 72 h | 1.27 µM
Cc1sc2c(c1C)C(c1ccc(Cl)cc1)=N[C@@H](CC(=O)NCCCCNC(=O)COc1cccc3c1C(=O)N(C1CCC(=O)NC1=O)C3=O)c1nnc(C)n1-2 (some centres unmarked) | CCK-8 | 72 h | > 10 µM
CNCc1cc(OC)cc2c1CN(c1cccc(-c3nncn3C(C)CC(F)(F)F)n1)C2=O (centres unmarked) | CCK-8 | – | > 10 µM
CC1=CC(=O)c2ccccc2C1=O | MTT | – | 55.6 µM
O=C(Nc1ccc(Br)cc1)Nc1nc2cc(-c3ccc4ncn(Cc5ccccc5)c(=O)c4c3)ccc2s1 | MTT | 72 h | > 20 µM
CCCC(=O)Nc1ccc(-c2ccc3ncn(Cc4ccc(C)cc4)c(=O)c3c2)cn1 | CCK-8 | 72 h | > 10 µM
O=C(Nc1ccc(F)cc1)Nc1nc2cc(-c3ccc4ncn(CCN5CCOCC5)c(=O)c4c3)ccc2s1 | MTT | 72 h | 2.51 µM
CCCn1cnc2ccc(-c3ccc(N4CCCCC4=O)nc3)cc2c1=O | CCK-8 | 72 h | > 10 µM
